Screens: PubChem, several laboratories
Rows were chosen to be rich in hits. Some 4.8% of all compounds tested hit in one or more screens of this group.
ATG4B inh – inhibitors of human ATG4B cysteine protease; inhibition, % at 8.33 µM; ATG4B cleavage of LC3-PLA2, NBD-HPC fluorescence, 1 h; AID 504462; actives 0.51% (n = 340,000); Q9Y4P1; in the data active = inhibition above about 40%
UCH37 inh – inhibitors of human deubiquitinating enzyme UCH37; AID 588478; actives 0.33% (n = 330,000); inhibition, % (no concentration beside the values); purified proteasome/UCH37, Ub-AMC cleavage fluorescence; Q9Y5K5;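 active = mean inhibition over replicate wells above about 20%, limit read from the data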;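 also: 0% = compound-free wells with enzyme and 100% = wells lacking proteasome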
Target sequence (Q9Y5K5 whole entry, looked up): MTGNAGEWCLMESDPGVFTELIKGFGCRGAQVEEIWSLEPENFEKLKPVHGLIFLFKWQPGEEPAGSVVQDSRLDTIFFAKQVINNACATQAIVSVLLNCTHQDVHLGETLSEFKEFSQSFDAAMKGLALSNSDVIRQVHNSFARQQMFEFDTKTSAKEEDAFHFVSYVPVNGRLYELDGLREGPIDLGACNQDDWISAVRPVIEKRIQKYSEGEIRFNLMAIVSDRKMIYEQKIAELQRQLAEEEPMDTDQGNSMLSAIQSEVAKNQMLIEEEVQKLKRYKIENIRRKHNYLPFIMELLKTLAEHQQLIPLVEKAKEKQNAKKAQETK
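Schedule: 30 min plus 25 min, room temperature / Material: human UCH37 within purified proteasomes / Technique: AMC fluorescence intensity at 355/460 nm / Buffer or medium: pH 7.4 Tris-HCl (50 mM) with ovalbumin, ATP-MgCl2, DTT / Controls: wells without proteasome as full block, compound-free enzyme plus substrate as uninhibited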
Calb FLC – affects C. albicans growth with fluconazole; C. albicans CaCi-2 (fluconazole-resistant clinical isolate) + fluconazole, Alamar Blue growth, 48 h; growth inhibition, % (concentration not given with the values); actives 0.57% (n = 300,000);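 active = growth inhibition above about 58% in most replicates, limit read from the data, passing the limit was not always enough; inconclusive = exactly half the replicates above a set limit; inactive = most replicates below a set limit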;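 also: all wells also contain fluconazole at 8 µg/ml as a sub-toxic cotreatment; 0% = median of DMSO wells and 100% = median of geldanamycin control wells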
NALP1 yeast inh – NALP1 inhibition | S. cerevisiae NALP1/ASC/caspase-1 growth, X-gal OD620, 72 h | inhibition, % at 10 µM | actives 0.61% (n = 280,000) | AID 2071; in the data active = inhibition mostly above about 24%, no sharp cut-off; inactive = mostly below about 32%
ALR H2O2 inh – human ALR oxidase inhibition via reduced H2O2; inhibition, % (no concentration beside the values); P55789; actives 3.8% (n = 290,000); purified ALR, DTT oxidation, H2O2 HRP-luminol luminescence;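 active = mean replicate inhibition above about 79%, with every replicate also reaching it, limit read from the data; inconclusive = only one of the two criteria met; inactive = mean below limit and not every replicate reaching it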
Target sequence (P55789 whole entry, looked up): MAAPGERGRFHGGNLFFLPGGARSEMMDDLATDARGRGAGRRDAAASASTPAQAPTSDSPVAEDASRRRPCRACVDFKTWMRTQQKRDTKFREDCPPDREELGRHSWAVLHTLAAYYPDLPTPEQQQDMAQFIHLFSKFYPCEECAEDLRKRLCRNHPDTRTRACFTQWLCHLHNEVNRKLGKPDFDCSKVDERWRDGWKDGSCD
NALP3 yeast inh – NALP3 inhibition in yeast; AID 2825; inhibition, % at 10 µM; Yeast reconstituted NLRP3/ASC/caspase-1, beta-gal luminescence, 24 h; actives 0.39% (n = 330,000);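 active = inhibition of 50% or more; inactive = inhibition below 50%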;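 also: plate controls were induced DMSO wells for no effect and uninduced yeast grown without galactose for full effect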
* marks the source's active call; other numbers are inactive results; ? = inconclusive; · = no result given.

SMILES	ATG4B inh	UCH37 inh	Calb FLC	NALP1 yeast inh	ALR H2O2 inh	NALP3 yeast inh
COc1ccc(NC2CCCN(C(=O)Cn3ccc(C)n3)C2)cc1OC (centres undefined)	-10	3	16	20	99*	-4
CCN(CC(=O)NCc1ccc(F)cc1)C(=O)/C=C/c1ccco1	-2	3	4	-9	88*	9
CCn1c(SCC(=O)NN=Cc2c[nH]c3ccccc23)nnc1-c1ccc(Cl)cc1	·	5	·	·	·	·
O=C(NN=Cc1cc(Cl)cc([N+](=O)[O-])c1O)c1ccc2c(c1)OCO2	·	8	·	·	·	·
CN(C)Cc1c(C(=O)NN=Cc2ccc(OCc3ccc(F)cc3)cc2)nnn1-c1nonc1N	·	2	·	·	·	·
CC(=O)CC(=O)Nc1ccc(Nc2ccccc2)cc1	-4	3	1	33	99*	-4
Cc1ccccc1OCC(=O)NCC(=O)OCC(=O)c1ccc([N+](=O)[O-])cc1	-7	-1	-1	6	97*	18
Cc1c(C(=O)Nc2cccc(S(=O)(=O)N3CCCC3)c2)oc2ccccc12	4	2	8	·	-3	-32
COCCn1c(SCC(=O)Nc2cccc(F)c2)nc2c([nH]c3ccccc32)c1=O	3	-3	·	4	-2	0
COc1ccc(C(C)=NNC(=O)c2nnn(-c3nonc3N)c2-c2cccs2)cc1OC	·	-364	·	·	·	·
N#Cc1ccc(Nc2nc(-c3ccc(O)cc3O)cs2)cc1C(F)(F)F	41*	·	·	·	72	15
CNC(=S)NCCc1c[nH]c2ccc(OC)cc12	3	3	-1	-1	99*	8
COC(=O)Oc1ccc(/C=N/NC(=O)CSCc2ccccc2Br)cc1OC	-6	·	-2	11	99*	-4
CN(Cc1ccco1)C(=O)C(Cc1ccccc1)NS(=O)(=O)c1ccc2c(c1)CCC(=O)N2 (centres undefined)	-5	2	6	22	78*	9
COc1cc(C=NN=C2CC3CCC2(C)C3(C)C)ccc1O (centres undefined)	·	4	·	·	·	·
NC(=O)C(=O)NN=C1CCc2ccccc21	·	1	·	·	·	·
NC(Cc1ccc([N+](=O)[O-])cc1)=NOC(=O)c1ccccc1F	·	2	·	·	·	·
Cn1c(COc2ccc(F)cc2)nc2ccccc21	-4	2	2	7	-5	39
CCOc1ccc(C(C)=NNC(=O)C(OC)c2ccccc2)cc1 (centres undefined)	·	-1	·	·	·	·
Cc1ccc(NC2Nc3cc(C)nn3S2)c(C)c1 (centres undefined)	5	4	3	-5	87*	3
COc1ccc(CN2CCC(C(=O)c3cccc(Cl)c3)CC2)cc1	1	4	-11	7	-1	21
COc1ccc(OC)c(N(CC(N)=O)S(=O)(=O)c2ccc(OC)c(OC)c2)c1	-10	1	7	6	99*	12
COc1ccccc1-c1nc(C(=O)NCC2CCCO2)cc2c1[nH]c1ccccc12 (centres undefined)	1	-30	9	19	98*	5
CN(CCCNC(=O)C1CCC(=O)N1Cc1ccc(F)cc1)c1ccccc1 (centres undefined)	-7	4	0	-1	99*	8
COc1ccccc1C(=O)n1nc(-c2ccco2)nc1SC	-4	5	-2	6	98*	-5
SMILES	ATG4B inh	UCH37 inh	Calb FLC	NALP1 yeast inh	ALR H2O2 inh	NALP3 yeast inh
Cc1csc(NC(=O)CSc2nnc(C)c(=O)n2N)n1	-10	1	8	-26	99*	13
COc1ccc(N2CC(NC(=O)N3CCN(c4ccccc4)CC3)CC2=O)cc1 (centres undefined)	31	4	2	11	97*	6
Cc1ccc(C=NN2CCN(c3ccc(Cl)cc3)CC2)o1	·	3	·	·	·	·
Cc1ccc(S(=O)(=O)Nc2nc(C)c(C(=O)NN=Cc3ccccc3)s2)cc1	·	-2	·	·	·	·
Cc1cc(N2C(=O)C(O)=C(C(=O)c3cc4ccccc4o3)C2c2cccs2)no1 (centres undefined)	-3	·	?	-2	-1	2
CSc1nc(O)c(C(c2ccc(O)cc2)c2c(O)nc(SC)[nH]c2=O)c(=O)[nH]1	-1	2	-2	11	84*	11
Oc1ccc(Oc2ncc(Cl)cc2Cl)cc1	8	1	-3	30	99*	36
Nc1nonc1-n1nnc(C(=O)NN=Cc2c(Cl)cccc2Cl)c1CSC1=NCCS1	·	0	·	·	·	·
Cc1cc(N)ccc1NC(=O)c1ccccc1	-9	2	8	36	98*	5
Cc1scc(C(=O)N/N=C/c2ccco2)c1C	-9	·	-8	-5	·	-1
CN1CCN(c2nc(N3CCN(c4ccccc4)CC3)ncc2F)CC1	-10	2	-2	30	99*	30
Cc1n[nH]c(=S)n1N=Cc1ccccc1	·	5	·	·	·	·
Cc1ccccc1S(=O)(=O)NC1OC(=O)C(Oc2ccccc2)=C1Br (centres undefined)	25	5	-6	6	95*	-2
Cc1ccc(-c2nnn(CC(=O)Nc3nnc(C(C)C)s3)n2)cc1	1	1	-14	37*	6	15
CCCCNC(=O)c1ccc(CS(=O)(=O)c2ccc(C)cc2)o1	11	7	8	18	79*	-1
Cc1nnc(NN=CC(C)c2ccccc2)[nH]c1=O (centres undefined)	·	6	·	·	·	·
CC1(C(=O)N2CCN(c3ccccc3)CC2)CC1(Cl)Cl (centres undefined)	-2	0	-1	-16	96*	7
COc1cc(C=NNC(=O)c2ccncc2)ccc1OC(=O)c1ccco1	·	5	·	·	·	·
O=C(CSc1nc2ccccc2o1)Nc1nc2ccc(Br)cc2s1	-1	-1	12	-22	98*	3
Cc1ccc(NC(=O)C2CCCN(S(=O)(=O)c3cnc[nH]3)C2)cc1C (centres undefined)	0	3	-1	28	98*	11
Cc1ccnc(SCC(=O)N2CCN(c3ccccc3)CC2)n1	-8	2	-6	1	98*	-11
O=C1CNC(=S)N1CCc1ccc(O)c(O)c1	-8	1	-7	·	100*	15
COc1ccc(Nc2ccc3c(c2)=NC2(CCCCC2)[N+]=3[O-])cc1	-1	19	76	40*	-2	23
CC(=O)CSc1nc(-c2cccs2)c(C#N)c(=O)[nH]1	-5	5	-5	36*	·	7
CCCCCCCCCCCCN1[C@@H](CC(=O)O)c2cc(F)ccc2S1(=O)=O	28	3	29	·	98*	2
O=C(NCc1cccc(OC(F)(F)F)c1)c1cccc2c1C(=O)c1ccc(-c3ccc(F)cc3OCc3ccccc3)cc1S2(=O)=O	1	1	·	·	-3	29
COc1cccc(C(=O)Nc2nc(-c3ccc4c(c3)OCO4)cs2)c1	-8	-3	2	41	50	32
CC(=NOCC(=O)Nc1ccccc1C(=O)O)c1cccs1	·	4	·	·	·	·
